Hits are enriched below; roughly 2.3% of the tested compounds scored in any of these assays.
CHT allo act: allosterically activates the human high affinity choline transporter; Q9GZV3; CHT-expressing cells, membrane potential dye, choline EC20; active compounds read high; LV-AA mutant CHT in HEK293 cells; B-score at 10 µM; hit rate 0.49% among 310,000; AID 488977;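 active = initial fluorescence not abnormally high and integrated response B-score, plate-corrected, over 3 SD above library mean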
NR2E3 ag-1: activates human photoreceptor nuclear receptor NR2E3 | Q9Y5X4 | GST-NR2E3/biotin-RetCOR TR-FRET, 1536-well | inhibition of corepressor binding, % at 4.78 µM | hit rate 0.12% among 320,000 | AID 2300;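 active = percent inhibition above the cutoff of mean plus 3 SD of all tested compounds, set per screening campaign, cut at about 20% in these data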;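 note: 0% = DMSO wells and 100% = biotin wells as full block of FRET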
Target sequence (Q9Y5X4 whole entry, looked up): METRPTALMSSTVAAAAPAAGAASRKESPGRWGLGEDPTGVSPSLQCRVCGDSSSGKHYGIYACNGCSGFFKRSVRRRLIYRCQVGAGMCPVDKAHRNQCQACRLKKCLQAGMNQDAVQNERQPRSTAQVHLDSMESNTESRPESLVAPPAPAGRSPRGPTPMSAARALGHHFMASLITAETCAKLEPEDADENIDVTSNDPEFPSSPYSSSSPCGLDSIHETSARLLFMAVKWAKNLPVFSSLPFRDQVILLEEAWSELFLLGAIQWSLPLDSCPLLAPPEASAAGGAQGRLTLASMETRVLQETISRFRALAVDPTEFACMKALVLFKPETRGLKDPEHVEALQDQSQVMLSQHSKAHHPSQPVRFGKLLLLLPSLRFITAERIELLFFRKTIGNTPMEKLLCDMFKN
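Material – GST-tagged NR2E3 plus biotinylated RetCOR corepressor · Quantity – NR2E3 fusion 1.35 nM · Times – 5 h incubation at 4 °C · Medium – pH 7.5 Tris-based buffer · Technique – TR-FRET, Eu(K)-anti-GST donor, streptavidin-D2 acceptor, ex 340, em 617/671 nm · Benchmarks – high control biotin, low control 0.6% DMSO · Format – 1536-well plates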
NR2E3 ag-2: activates human NR2E3 receptor | Q9Y5X4 | CHO-S Gal4-NCOR/VP16-NR2E3 two-hybrid, luciferase | inhibition of corepressor binding, % at 3.98 µM | hit rate 0.35% among 360,000 | AID 602229;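 active = inhibition above the mean of all tested compounds plus 3 SD, cut at about 70% in these data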;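 note: 0% = DMSO with NR2E3 transfected cells and 100% = cells lacking NR2E3 construct; higher means lower luciferase signal from less NR2E3 corepressor binding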
GalR3 antagonist: human GalR3 antagonism; O60755; HEK293 GalR3-CNG cAMP membrane potential fluorescence; galR3 body fused to GalR1 C-terminus; AID 651719; hit rate 0.44% among 360,000; inhibition, % at 3 µM;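 active = inhibition above the screen-wide average plus 3 SD, cut at about 13% in these data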;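 note: forskolin and galanin both at EC90 stimulate the cells; cAMP rise reported by CNG channel membrane potential dye signal; 0% = forskolin plus galanin with DMSO and 100% = forskolin alone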
Target sequence (O60755 1-299 limits assumed): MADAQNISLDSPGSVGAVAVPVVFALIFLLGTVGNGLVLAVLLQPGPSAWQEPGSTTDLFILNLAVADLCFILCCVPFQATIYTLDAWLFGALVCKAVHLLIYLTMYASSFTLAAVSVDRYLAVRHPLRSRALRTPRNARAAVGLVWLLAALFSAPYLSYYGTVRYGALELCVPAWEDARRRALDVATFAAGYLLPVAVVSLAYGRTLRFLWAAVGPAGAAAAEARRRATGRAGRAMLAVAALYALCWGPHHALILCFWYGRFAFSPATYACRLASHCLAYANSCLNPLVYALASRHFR
NR2F2 inh: NR2F2 (human) inhibition, primary screen | HEK293T NGFI-A luciferase reporter, luminescence | inhibition, % at 8.6 µM | hit rate 0.7% among 370,000 | AID 686940;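 active = inhibition above a per-plate cutoff, mean inhibition of test wells between control levels plus 3 SD, cut at about 38% in these data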;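 note: cells cotransfected with COUP-TFII expression vector driving the NGFI-A reporter; 0% = median of COUP-TF2 test wells and 100% = reporter-only cells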
CHT block: inhibits the human high affinity choline transporter; Q9GZV3; CHT-expressing cells, membrane potential dye, choline response; active compounds read low; B-score at 10 µM; hit rate 0.86% among 310,000; AID 488975;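 active = B-score over 3 SD under the library average, and starting fluorescence ratio not unusually high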;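 note: choline stimulus applied at its EC90 after an EC20 pre-addition; B-score computed on integrated fluorescence ratio after choline addition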
CHT act confirm: confirmation of human choline transporter (CHT) activators; shares compounds with CHT allo act; AID 504833; CHT-expressing cells, membrane potential dye fluorescence (FDSS); % of choline EC20–EC90 response window; HEK293 expressing CHT LV-AA mutant; choline added at its EC20; activation, % at 10 µM; hit rate 91% among 2,500;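 active = primary screen active, with duplicate mean activation above negative control mean plus 3 SD, cut at about 11% in these data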
HEK293 MP dye: CHT activator counter-screen hit in parental HEK293 cells; shares compounds with CHT allo act; membrane potential dye fluorescence (FDSS); measured after EC20 choline addition; ratio readout change at 10 µM, hits read low; hit rate 62% among 2,500; AID 623908;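 active = duplicate-averaged ratio beyond 3 SD from buffer wells, up or down, though filed actives are nearly all decreases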
Active calls of the source: *; i = inactive; nt = no result shown.

SMILES	CHT allo act	NR2E3 ag-1	NR2E3 ag-2	GalR3 antagonist	NR2F2 inh	CHT block	CHT act confirm	HEK293 MP dye
O=C(C1CC1)N1CCC(Oc2cccc(C(=O)N3CCCCC3CCO)c2)CC1 (stereo not given)	i	0	2	-1	-7	i	nt	nt
COc1ccc2c(c1)c(C(C)=O)c(C)n2-c1ccccc1	i	-2	-32	-2	13	i	nt	nt
CC(C)c1ccccc1NC(=O)Cn1c(-c2ccccc2Cl)nc2ccccc21	i	2	2	-5	1	i	22*	i
COc1cc2c(cc1OC)C(c1ccc(Cl)cc1)=NCC2	i	-2	-3	-7	11	i	63*	-79*
COc1cccc2c1C(=O)c1c(O)c3c(c(O)c1C2=O)C[C@@](O)(C(=O)CO)C[C@@H]3OC1CC(N)C(O)C(C)O1 (stereo not given in full)	nt	nt	-65	-9	-21	nt	nt	nt
CCOC(=O)c1cn(CC)c2cc(Cl)c([N+](=O)[O-])cc2c1=O	7.5*	-2	-7	2	-4	i	46*	-49*
O=S1(=O)c2ccc(Br)cc2OC[C@@H](c2ccccc2)N1Cc1cn(CCC2OCCO2)nn1	nt	nt	nt	nt	5	nt	nt	nt
C=CCSc1nc2ccccc2n1C(=O)/C=C/c1ccc(OC)c(OC)c1	i	8	-13	-7	-14	i	nt	nt
O=C(CN1C(=O)CCSc2ccccc21)Nc1ccc(F)cc1F	nt	nt	nt	nt	-1	nt	nt	nt
COCCNc1nc(SC)nc2sc3c(c12)CCN(C)C3	7.1*	-1	-4	1	12	i	38*	-44*
CC1CCCN(c2ccc([N+](=O)[O-])cc2C(=O)c2ccccc2)C1 (stereo not given)	7.6*	0	29	-6	-30	i	27*	i
Clc1cccc(C[n+]2cc(-c3ccccc3)n3c2CCC3)c1	8.8*	4	-6	3	-2	i	67*	-43*
Cc1cccc(COCC(Cc2ccccc2)N2CCN(C(=O)c3cccc(Cl)c3)CCC2=O)c1 (stereo not given)	i	2	4	-8	19	i	nt	nt
Cn1ncc(C#N)c1/N=C/N(Cc1ccccc1)Cc1ccccc1	16*	-1	7	-5	19	i	46*	i
O=C1/C(=C/c2ccccc2[N+](=O)[O-])COc2ccccc21	i	2	-16	-1	-10	i	nt	nt
CCOC(=O)c1c(N)n(-c2ccc(N)cc2)c2nc3ccccc3nc12	i	-1	11	-1	-6	i	nt	nt
N=c1c2c3c(sc2nc2n1CCC2)CCCC3	i	3	-22	-4	-17	i	48*	-40*
Cc1ccc2nc3c(cc(C#N)c(=N)n3Cc3cccnc3)c(=O)n2c1	8.5*	1	nt	nt	nt	i	41*	-28*
Cc1cc(NCCN2CCOCC2)n2nc(C)c(-c3ccccc3)c2n1	i	-1	-6	-2	-14	i	nt	nt
CC(C)CN1C(=O)[C@@]2(CC(=O)N(C)C2c2ccccc2)c2cc(-n3cc(CN(C)C)nn3)ccc21 (stereo not given in full)	nt	nt	nt	nt	1	nt	nt	nt
Cc1cc(C)nc(/N=C(\N)Nc2ccc(S(=O)(=O)Nc3nccc(C)n3)cc2)n1	7.2*	4	-12	-5	-2	i	58*	-56*
CN(C)S(=O)(=O)N(CC(=O)NCCSCc1ccc(Cl)cc1)c1ccccc1	8*	3	-13	-4	-1	i	1	i
Cc1ccc(CN2CCCCC(NC(=O)c3ccc4ccccc4c3)C2=O)cc1 (stereo not given)	nt	nt	nt	nt	-23	nt	nt	nt
O=C(Nc1ccccc1)N1CCCN(c2c(Cl)cncc2Cl)CC1	i	1	-12	6	6	i	nt	nt
C[C@H]1[C@H](NC(=O)c2ccc(Cl)c(Cl)c2)CC[C@@]23CCCN2C(=O)CCC[C@@H]13	nt	nt	nt	nt	21	nt	nt	nt
SMILES	CHT allo act	NR2E3 ag-1	NR2E3 ag-2	GalR3 antagonist	NR2F2 inh	CHT block	CHT act confirm	HEK293 MP dye
N=c1ccn(Cc2ccc(Cl)cc2)cc1	i	1	-5	0	32	i	nt	nt
CN(CCOC(=O)c1occ2ccccc12)C1CN(Cc2cn(Cc3ccccc3Cl)nn2)S(=O)(=O)C1 (stereo not given)	nt	nt	nt	nt	-5	nt	nt	nt
COc1ccc(S[C@]2(C(=O)N3CCN(C(C)=O)CC3)CC(=O)N(C(=O)CCc3ccccc3)[C@@H]2c2ccc(OC)cc2)cc1	nt	nt	nt	nt	12	nt	nt	nt
Cc1cccc(-c2sc(Nc3ccccc3)n[n+]2-c2ccc(F)cc2)c1	8.9*	1	-1	-2	-6	i	52*	i
COc1ccc(-c2csc3nc(C)nc(N4CCCCC4)c23)cc1OC	i	3	-15	-4	-19	i	27*	i
COc1ccccc1NC(=O)CSc1nc2ccccc2c(=O)n1C	i	6	16	-3	14	i	nt	nt
COc1ccc(CCNC(=O)c2[nH]c(C)c(C(C)=O)c2C)cc1	i	1	-19	1	-2	i	nt	nt
CC(=O)N1CCN(c2ccnc3cc(Cl)ccc23)CC1	8.6*	4	-8	-3	8	i	65*	-67*
CCCCn1c(N)c(N(CC(C)C)C(=O)CSCC(=O)Nc2ccc(OC)cc2)c(=O)[nH]c1=O	i	0	-11	-3	3	i	4	i
N#CCC(=O)N1CC2(CC(c3cccc(NC(=O)COc4ccc(Cl)cc4)c3)=NO2)C[C@@H]1C(N)=O (stereo not given in full)	i	6	1	-3	0	i	nt	nt
CCNC(=O)/C(C#N)=C/c1c(N2CCN(C)CC2)nc2c(C)cccn2c1=O	6.3*	-1	-3	-7	3	i	49*	-53*
CNC(=O)C[C@@H]1CC[C@@H]2[C@H](COc3ccc(NC(=O)c4cccc(F)c4)cc3C(=O)N2C)O1	nt	nt	nt	nt	9	nt	nt	nt
N#CCC[C@H]1CC[C@]2(CCCN(S(=O)(=O)c3ccccc3)C2)O1	nt	nt	nt	nt	0	nt	nt	nt
O=C1C(NS(=O)(=O)c2cccs2)=C(N2CCOCC2)C(=O)c2ccccc21	7.2*	-4	-15	1	-15	i	41*	-40*
CCN1CCN(c2cc(C)c3cc(NC(=S)N4CCCC4)ccc3n2)CC1	i	-2	18	-2	-10	i	nt	nt
CCn1c(SCC(=O)N/N=C/c2ccc(OC)c(OC)c2)nc2ccccc21	i	1	-3	-6	-16	i	nt	nt
CCOC(=O)c1cnc2c(OC)cccc2c1N1CCN(c2ccc(OC)cc2)CC1	i	1	-6	2	11	i	nt	nt
COCC(=O)N(C)c1nnc(-c2cnc(C)cn2)s1	6.4*	0	-7	-4	-3	i	59*	-55*
COc1ccc(CNCC#Cc2ccccc2)c(OC)c1	nt	nt	nt	nt	16	nt	nt	nt

High-throughput results from PubChem.
